Experimental data taken from ChEMBL document CHEMBL1146217, “Growth inhibition of Mycobacterium bovis, Mycobacterium tuberculosis and Mycobacterium avium in vitro: effect of 1-beta-D-2'-arabinofuranosyl and 1-(2'-deoxy-2'-fluoro-beta-D-2'-ribofuranosyl) pyrimidine nucleoside analogs” (J Med Chem, 2007).
Converted amounts (≈) assume the structure as drawn.

Key:
Mycobacterium avium = test: Antimycobacterial activity against Mycobacterium avium ATCC 25291 at 100 ug/mL by microplate Alamar blue assay; type: functional
In short: (§1)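 MABA with M. bovis BCG, M. tuberculosis H37Ra or M. avium ATCC 25291. DMSO stocks (10 mg/mL) diluted in 7H9GC; final inoculum 2.5 × 10⁵ CFU/mL. Incubated 6 days, then alamar blue plus Tween 80 added and read by fluorescence after about 24 h. […]. Tested in triplicate at 100, 50, 10 and 1 µg/mL; two experiments, mean reported.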

[1] = system: Mycobacterium tuberculosis; test: Antimycobacterial activity against Mycobacterium tuberculosis H37Ra at 100 ug/mL by microplate Alamar blue assay; type: functional; in short: as §1
[2] = Toxicity against human foreskin fibroblast cells after 3 days by MTT test; type: cell-based
In short: (§2)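 MTT viability assay. Vero or HFF cells seeded at 2.5 × 10⁵ cells/well and left to attach 6-8 h. Exposed to compound at 100, 50, 25, 12.5, 6.3 and 1.5 µg/mL for 3 days at 37 °C, with a DMSO control. MTT added for 4 h, then solubilized overnight; absorbance read at 560-650 nm.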

[3] = system: Mycobacterium tuberculosis; test: Antimycobacterial activity against Mycobacterium tuberculosis H37Ra by microplate Alamar blue assay; type: functional
In short: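 Same alamar blue microplate setup (7H9GC, 2.5 × 10⁵ CFU/mL, 6 days, then dye read after about 24 h), using 2-fold compound dilutions. MIC90 is the lowest concentration giving about 90% inhibition relative to bacteria-only wells after background subtraction. Visual MIC is the lowest concentration preventing the blue-to-pink change.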

[4] = system: Mycobacterium tuberculosis; test: Antimycobacterial activity against Mycobacterium tuberculosis H37Ra at 50 ug/mL by microplate Alamar blue assay; type: functional; in short: as §1
Vero = test: Toxicity against Vero cells after 3 days by MTT test; type: cell-based; settings: chlorocebus sabaeus, 72 h; in short: as §2
[5] = system: Mycobacterium tuberculosis; test: Antimycobacterial activity against Mycobacterium tuberculosis H37Ra at 10 ug/mL by microplate Alamar blue assay; type: functional; in short: as §1
Listeria monocytogenes = test: Antibacterial activity Listeria monocytogenes ATCC 15313 after 16 to 20 hrs by broth microdilution method; type: functional; settings: Listeria monocytogenes, ATCC 15313
In short: (§3)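 Broth microdilution MIC. Exponentially growing bacteria diluted in sterile liquid medium to a final inoculum of 1 × 10⁴ CFU/mL. Cultured with compound dilutions for 16-20 h; compounds tested at 100, 50, 10 and 1 µg/mL. MIC taken as the concentration giving 100% inhibition of bacterial growth.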

Bacillus subtilis = test: Antibacterial activity against Bacillus subtilis ATCC 6633 after 16 to 20 hrs by broth microdilution method; type: functional; settings: Bacillus subtilis, ATCC 6633; in short: as §3
[6] = system: Staphylococcus epidermidis; test: Antibacterial activity against Staphylococcus epidermidis ATCC 14990 after 16 to 20 hrs by broth microdilution method; type: functional; settings: for MIC: Staphylococcus epidermidis, ATCC 14990; in short: as §3
Streptococcus pneumoniae = test: Antibacterial activity Streptococcus pneumoniae ATCC 49619 after 16 to 20 hrs by broth microdilution method; type: functional; settings: Streptococcus pneumoniae, ATCC 49619; in short: as §3
Salmonella typhimurium = test: Antibacterial activity against Salmonella Typhimurium after 16 to 20 hrs by broth microdilution method; type: functional, Salmonella enterica subsp. enterica serovar Typhimurium; settings: Salmonella enterica; in short: as §3
Pseudomonas aeruginosa = test: Antibacterial activity against Pseudomonas aeruginosa […] after 16 to 20 hrs by broth microdilution method; type: functional; settings: Pseudomonas aeruginosa, ATCC 13048; in short: as §3
Klebsiella aerogenes = test: Antibacterial activity against Enterobacter aerogenes after 16 to 20 hrs by broth microdilution method; type: functional; settings: Klebsiella aerogenes; in short: as §3
Streptococcus pyogenes = test: Antibacterial activity Streptococcus pyogenes ATCC 19615 after 16 to 20 hrs by broth microdilution method; type: functional; settings: Streptococcus pyogenes, ATCC 19615; in short: as §3
Escherichia coli = test: Antibacterial activity against Escherichia coli ATCC 25922 after 16 to 20 hrs by broth microdilution method; type: functional; settings: Escherichia coli, ATCC 25922; in short: as §3
Proteus vulgaris = test: Antibacterial activity against Proteus vulgaris ATCC 49132 after 16 to 20 hrs by broth microdilution method; type: functional; in short: as §3
Enterococcus faecalis = test: Antibacterial activity Enterococcus faecalis ATCC 29212 after 16 to 20 hrs by broth microdilution method; type: functional; settings: Enterococcus faecalis, ATCC 29212; in short: as §3
Staphylococcus aureus = test: Antibacterial activity against Staphylococcus aureus ATCC 25923 after 16 to 20 hrs by broth microdilution method; type: functional; settings: for MIC: Staphylococcus aureus, ATCC 25923; in short: as §3

Structure (SMILES) | inhibition at 100 µg/mL (Mycobacterium avium) [%] | inhibition at 100 µg/mL [1] [%] | other results
O=c1[nH]c(=O)n([C@@H]2O[C@H](CO)[C@@H](O)[C@@H]2O)cc1C(O)C(Br)Br (some centres undefined) | 0 | 0 | –
O=c1[nH]c(=O)n([C@@H]2O[C@H](CO)[C@@H](O)[C@@H]2O)cc1Br | 0 | 0 | –
Cc1cn([C@@H]2O[C@H](CO)[C@@H](O)[C@@H]2O)c(=O)[nH]c1=S | 0 | 0 | –
CCCCCCCCCCCCC#Cc1cn([C@@H]2O[C@H](CO)[C@@H](O)[C@@H]2O)c(=O)[nH]c1=O | 0 | 100 | CC50 at 72 h [2]: > 100 µg/mL; MIC90 [3]: 10 µg/mL (≈ 22.9 µM); inhibition at 50 µg/mL [4]: 100%; CC10 (Vero): > 100 µg/mL; inhibition at 10 µg/mL [5]: 50%
CCCCCCCCCCCCC#Cc1cn([C@@H]2O[C@H](CO)[C@@H](O)[C@H]2F)c(=O)[nH]c1=O | 20 | 100 | CC50 at 72 h [2]: > 100 µg/mL; MIC (Listeria monocytogenes): > 100 µg/mL; MIC (Bacillus subtilis): > 100 µg/mL; Inhibition [6]: 100%; MIC [6]: 100 µg/mL (≈ 228 µM); MIC90 [3]: 10 µg/mL (≈ 22.8 µM); MIC (Streptococcus pneumoniae): > 100 µg/mL; MIC (Salmonella typhimurium): > 100 µg/mL; MIC (Pseudomonas aeruginosa): > 100 µg/mL; inhibition at 50 µg/mL [4]: 100%; MIC (Klebsiella aerogenes): > 100 µg/mL; MIC (Streptococcus pyogenes): > 100 µg/mL; CC10 (Vero): > 100 µg/mL; inhibition at 10 µg/mL [5]: 50%; MIC (Escherichia coli): > 100 µg/mL; MIC (Proteus vulgaris): > 100 µg/mL; MIC (Enterococcus faecalis): > 100 µg/mL; Inhibition (Staphylococcus aureus): 100%; MIC (Staphylococcus aureus): 100 µg/mL (≈ 228 µM)
CCCc1ccc(C#Cc2cn([C@@H]3O[C@H](CO)[C@@H](O)[C@@H]3O)c(=O)[nH]c2=O)cc1 | 25 | 100 | CC50 at 72 h [2]: > 100 µg/mL; MIC90 [3]: 100 µg/mL (≈ 259 µM); inhibition at 50 µg/mL [4]: 50%; CC10 (Vero): > 100 µg/mL
CCOC(=O)/C=C/c1cn([C@@H]2O[C@H](CO)[C@@H](O)[C@H]2F)c(=O)[nH]c1=O | 0 | 0 | –
CCOC(=O)C(Cl)C(O)c1cn([C@@H]2O[C@H](CO)[C@@H](O)[C@H]2F)c(=O)[nH]c1=O (some centres undefined) | 0 | 0 | –
CCOC(=O)C(Br)C(O)c1cn([C@@H]2O[C@H](CO)[C@@H](O)[C@H]2F)c(=O)[nH]c1=O (some centres undefined) | 0 | 0 | –
O=c1[nH]c(=O)n([C@@H]2O[C@H](CO)[C@@H](O)[C@H]2F)cc1Br | 0 | 0 | –
O=C(O)/C=C/c1cn([C@@H]2O[C@H](CO)[C@@H](O)[C@@H]2O)c(=O)[nH]c1=O | 0 | 0 | –
COC(CI)c1cn([C@@H]2O[C@H](CO)[C@@H](O)[C@@H]2O)c(=O)[nH]c1=O (some centres undefined) | 0 | 0 | –
CCCCCC#Cc1cn([C@@H]2O[C@H](CO)[C@@H](O)[C@@H]2O)c(=O)[nH]c1=O | 0 | 25 | –
CCCCCCCCC#Cc1cn([C@@H]2O[C@H](CO)[C@@H](O)[C@@H]2O)c(=O)[nH]c1=O | 50 | 100 | CC50 at 72 h [2]: > 100 µg/mL; MIC90 [3]: 100 µg/mL (≈ 263 µM); inhibition at 50 µg/mL [4]: 50%; CC10 (Vero): > 100 µg/mL; inhibition at 10 µg/mL [5]: 10%
CCCCCCCCCCCC#Cc1cn([C@@H]2O[C@H](CO)[C@@H](O)[C@@H]2O)c(=O)[nH]c1=O | 25 | 100 | CC50 at 72 h [2]: > 100 µg/mL; MIC90 [3]: 10 µg/mL (≈ 23.7 µM); inhibition at 50 µg/mL [4]: 100%; CC10 (Vero): > 100 µg/mL; inhibition at 10 µg/mL [5]: 50%
O=c1[nH]c(=O)n([C@@H]2O[C@H](CO)[C@@H](O)[C@H]2F)cc1Cl | 0 | 20 | –
Cc1cn([C@@H]2O[C@H](CO)[C@@H](O)[C@H]2F)c(=O)[nH]c1=S | 0 | 25 | –
O=c1[nH]c(=O)n([C@@H]2O[C@H](CO)[C@@H](O)[C@@H]2O)cc1C(O)C(Cl)Cl (some centres undefined) | 0 | 0 | –
O=c1[nH]c(=O)n([C@@H]2O[C@H](CO)[C@@H](O)[C@@H]2O)cc1C(O)CI (some centres undefined) | 0 | 0 | –
O=C(O)C(I)C(O)c1cn([C@@H]2O[C@H](CO)[C@@H](O)[C@H]2F)c(=O)[nH]c1=O (some centres undefined) | 0 | 0 | –
O=c1[nH]c(=O)n([C@@H]2O[C@H](CO)[C@@H](O)[C@@H]2O)cc1Cl | 0 | 0 | –
O=c1[nH]c(=S)ccn1[C@@H]1O[C@H](CO)[C@@H](O)[C@@H]1O | 0 | 0 | –
CCCCCC#Cc1cn([C@@H]2O[C@H](CO)[C@@H](O)[C@H]2F)c(=O)[nH]c1=O | 0 | 50 | CC50 at 72 h [2]: > 100 µg/mL; CC10 (Vero): > 100 µg/mL
O=c1[nH]c(=S)ccn1[C@@H]1O[C@H](CO)[C@@H](O)[C@H]1F | 0 | 25 | –
CCOC(=O)/C=C/c1cn([C@@H]2O[C@H](CO)[C@@H](O)[C@@H]2O)c(=O)[nH]c1=O | 0 | 0 | –
O=C(O)/C=C/c1cn([C@@H]2O[C@H](CO)[C@@H](O)[C@H]2F)c(=O)[nH]c1=O | 0 | 0 | –
NNC(=O)c1ccncc1 [ISONIAZID] | – | – | MIC (Listeria monocytogenes): > 100 µg/mL; MIC (Bacillus subtilis): > 100 µg/mL; MIC [6]: > 100 µg/mL; MIC (Streptococcus pneumoniae): > 100 µg/mL; MIC (Salmonella typhimurium): > 100 µg/mL; MIC (Pseudomonas aeruginosa): > 100 µg/mL; MIC (Klebsiella aerogenes): > 100 µg/mL; MIC (Streptococcus pyogenes): > 100 µg/mL; MIC (Escherichia coli): > 100 µg/mL; MIC (Proteus vulgaris): > 100 µg/mL; MIC (Enterococcus faecalis): > 100 µg/mL; MIC (Staphylococcus aureus): > 100 µg/mL
